Our source for the IC50 values is ChEMBL document CHEMBL4715744, “Concise synthesis of carbazole-1,4-quinones and evaluation of their antiproliferative activity against HCT-116 and HL-60 cells” (Eur J Med Chem, 2016).

Each structure is given as a SMILES string.

The first assay deals with HL-60. In words: Cytotoxicity against human HL-60 cells assessed as reduction in cell viability incubated for 48 hrs by WST-1 assay. The note with it: HL-60, 48 h. It counts as functional, cell-based. A digest of the protocol: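 HL-60 promyelocytic leukaemia cells, with proliferation read out by WST-1; activity expressed as IC50.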
(Formazan colour is commonly taken as a measure of viable cells.)
A word on the IC50: it is the midpoint of a concentration-inhibition curve. For `O=C1C=CC(=O)c2c1[nH]c1ccccc21`, the IC50 was determined as 1000 nM.
`CC1=CC(=O)c2[nH]c3ccc(C(F)(F)F)cc3c2C1=O`: the IC50 is 1130 nM.
Regarding `CC1=CC(=O)c2[nH]c3ccc(F)cc3c2C1=O`, the IC50 is 4400 nM.
Consider `COc1cc2[nH]c3c(c2cc1OC)C(=O)C(C)=CC3=O`, for which the IC50 was 8950 nM.
The same measure, in the same setting: the value for `CC1=CC(=O)c2[nH]c3cc(Cl)ccc3c2C1=O` was more than 10000 nM; that for `COCn1c2c(c3ccccc31)C(=O)C=C(C)C2=O` was more than 10000 nM.
On the same count and under the same terms, the value for `COc1cc(OC)c2c3c([nH]c2c1)C(=O)C=C(C)C3=O` was 7260 nM; that for `COCn1c2c(c3ccccc31)C(=O)C=CC2=O` was 1380 nM.
Same read-out and setting: the figure for `CC1=CC(=O)c2[nH]c3cc([N+](=O)[O-])ccc3c2C1=O` is 1580 nM.
For the compound `COc1cc(OC)c2[nH]c3c(c2c1)C(=O)C(C)=CC3=O`, the IC50 was 3820 nM.
The same measure, in the same setting: the value for `CC1=CC(=O)c2[nH]c3cc(C)ccc3c2C1=O` was 6930 nM.
`COc1ccc(OC)c2c3c([nH]c12)C(=O)C=C(C)C3=O`: the IC50 was 2270 nM.
Same read-out and setting: the value for `CC1=CC(=O)c2[nH]c3ccc([N+](=O)[O-])cc3c2C1=O` was 1030 nM.
The same measure, in the same setting: the value for `CC1=CC(=O)c2[nH]c3cc(F)ccc3c2C1=O` was 1470 nM; that for `COc1ccc2[nH]c3c(c2c1OC)C(=O)C(C)=CC3=O` was more than 10000 nM; that for `CC1=CC(=O)c2[nH]c3cc4ccccc4cc3c2C1=O` was 5270 nM.
Still for that read-out and setting: the value for `CC1=CC(=O)c2[nH]c3cc(C(F)(F)F)ccc3c2C1=O` was 6020 nM; that for `COCn1c2c(c3ccccc31)C(=O)C(C)=CC2=O` was 3920 nM; that for `CC1=CC(=O)c2[nH]c3ccc4ccccc4c3c2C1=O` was more than 10000 nM.
Consider `CC1=CC(=O)c2[nH]c3ccc(C)cc3c2C1=O`, for which the IC50 was more than 10000 nM.
On the same count and under the same terms, the figure for `COc1ccc2[nH]c3c(c2c1)C(=O)C(C)=CC3=O` is 3410 nM.
Consider `COc1ccc2c3c([nH]c2c1)C(=O)C=C(C)C3=O`, for which the half-inhibitory concentration (IC50) came to 1750 nM.
Still for that read-out and setting: the value for `CC1=CC(=O)c2[nH]c3ccc(Cl)cc3c2C1=O` was 1280 nM; that for `CC1=CC(=O)c2[nH]c3ccccc3c2C1=O` [MURRAYAQUINONE A] was 3020 nM.

A further assay concerns HCT-116. In words: Cytotoxicity against human HCT-116 cells assessed as reduction in cell viability incubated for 48 hrs by MTT assay. The following applies: HCT-116, 48 h. It is filed as functional, cell-based. In outline: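 Antiproliferative test on HCT-116 colon tumour cells, read out by MTT; activity expressed as IC50.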
`O=C1C=CC(=O)c2c1[nH]c1ccccc21`: the half-maximal inhibitory concentration (IC50) worked out at 763 nM.
As to `CC1=CC(=O)c2[nH]c3ccc(C(F)(F)F)cc3c2C1=O`, the IC50 is 921 nM.
Turning to `CC1=CC(=O)c2[nH]c3ccc(F)cc3c2C1=O`, the half-inhibitory concentration (IC50) came out at 2700 nM.
`COc1cc2[nH]c3c(c2cc1OC)C(=O)C(C)=CC3=O`: the IC50 is 4090 nM.
As for `CC1=CC(=O)c2[nH]c3cc(Cl)ccc3c2C1=O`, the IC50 was determined as 895 nM.
Turning to `COCn1c2c(c3ccccc31)C(=O)C=C(C)C2=O`, the IC50 was more than 10000 nM.
Still for that read-out and setting: the figure for `COc1cc(OC)c2c3c([nH]c2c1)C(=O)C=C(C)C3=O` is more than 10000 nM.
Still for that read-out and setting: the value for `COCn1c2c(c3ccccc31)C(=O)C=CC2=O` was 1310 nM.
`CC1=CC(=O)c2[nH]c3cc([N+](=O)[O-])ccc3c2C1=O`: the IC50 is 1370 nM.
Still for that read-out and setting: the figure for `COc1cc(OC)c2[nH]c3c(c2c1)C(=O)C(C)=CC3=O` is 3600 nM.
For `CC1=CC(=O)c2[nH]c3cc(C)ccc3c2C1=O`, the half-inhibitory concentration (IC50) amounted to 1000 nM.
Still for that read-out and setting: the figure for `COc1ccc(OC)c2c3c([nH]c12)C(=O)C=C(C)C3=O` is 1840 nM; for `CC1=CC(=O)c2[nH]c3ccc([N+](=O)[O-])cc3c2C1=O` it is 569 nM; for `CC1=CC(=O)c2[nH]c3cc(F)ccc3c2C1=O` it is 1000 nM.
For the compound `COc1ccc2[nH]c3c(c2c1OC)C(=O)C(C)=CC3=O`, the IC50 is more than 10000 nM.
Same read-out and setting: the value for `CC1=CC(=O)c2[nH]c3cc4ccccc4cc3c2C1=O` was more than 10000 nM; that for `CC1=CC(=O)c2[nH]c3cc(C(F)(F)F)ccc3c2C1=O` was more than 10000 nM.
`COCn1c2c(c3ccccc31)C(=O)C(C)=CC2=O`: the IC50 worked out at 6490 nM.
For `CC1=CC(=O)c2[nH]c3ccc4ccccc4c3c2C1=O`, the IC50 was more than 10000 nM.
Turning to `CC1=CC(=O)c2[nH]c3ccc(C)cc3c2C1=O`, the concentration for half-maximal inhibition (IC50) turned out to be 2030 nM.
Still for that read-out and setting: the value for `COc1ccc2[nH]c3c(c2c1)C(=O)C(C)=CC3=O` was 1600 nM; that for `COc1ccc2c3c([nH]c2c1)C(=O)C=C(C)C3=O` was 992 nM; that for `CC1=CC(=O)c2[nH]c3ccc(Cl)cc3c2C1=O` was 2210 nM.
On the same count and under the same terms, the figure for `CC1=CC(=O)c2[nH]c3ccccc3c2C1=O` [MURRAYAQUINONE A] is 3720 nM.
